# Measurements published in ChEMBL document CHEMBL2311305, “Antiproliferative potency of novel benzofuran-2-carboxamides on tumour cell lines: cell death mechanisms and determination of crystal structure” (Eur J Med Chem, 2013).
# Activity calls are given as the source filed them. No cut-off for these calls is given here.
# What was measured:
# [1] = tested on: WI-38; experiment: Cytotoxicity against human WI38 cells after 72 hrs by MTT assay; format: cell-based; conditions: Homo sapiens, WI-38, 72 h
# Outline: (§1)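 Cells seeded at 3000-6000 per well on day 0, according to cell line doubling time. Compound added in five 10-fold dilutions, 72-h incubation, then MTT colorimetric read-out. Absorbances converted to percentage growth by NCI formulae. IC50 obtained by linear regression between the concentrations bracketing PG 50; ">100" assigned when no concentration reaches it. Quadruplicate points, three independent experiments.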
# [2] = tested on: SW-620; experiment: Induction of cell cycle arrest in human SW620 cells assessed as S phase cells at 5 uM after 24 hrs by PI-staining based flow cytometric analysis (reference value: 41.1 +/- 0.8%); format: functional
# [3] = tested on: SK-BR-3; experiment: Cytotoxicity against human SKBR3 cells after 72 hrs by MTT assay; format: functional, cell-based; conditions: SK-BR-3, 72 h; outline: as §1
# [4] = tested on: SW-620; experiment: Induction of cell cycle arrest in human SW620 cells assessed as subG1 phase cells at 10 uM after 48 hrs by PI-staining based flow cytometric analysis (reference value: 8.5 +/- 2.1%); format: functional
# [5] = tested on: SW-620; experiment: Induction of cell cycle arrest in human SW620 cells assessed as G1 phase cells at 5 uM after 24 hrs by PI-staining based flow cytometric analysis (reference value: 46.3 +/- 1.8%); format: functional
# [6] = tested on: SW-620; experiment: Induction of cell cycle arrest in human SW620 cells assessed as G1 phase cells at 10 uM after 48 hrs by PI-staining based flow cytometric analysis (reference value: 51.1 +/- 2.5%); format: functional
# [7] = tested on: SW-620; experiment: Induction of cell cycle arrest in human SW620 cells assessed as subG1 phase cells at 5 uM after 48 hrs by PI-staining based flow cytometric analysis (reference value: 8.5 +/- 2.1%); format: functional
# [8] = tested on: SW-620; experiment: Induction of cell cycle arrest in human SW620 cells assessed as subG1 phase cells at 10 uM after 24 hrs by PI-staining based flow cytometric analysis (reference value: 6.9 +/- 2.1%); format: functional
# [9] = tested on: SW-620; experiment: Induction of cell cycle arrest in human SW620 cells assessed as G2/M phase cells at 5 uM after 48 hrs by PI-staining based flow cytometric analysis (reference value: 8.9 +/- 0.4%); format: functional
# [10] = tested on: SW-620; experiment: Cytotoxicity against human SW620 cells after 72 hrs by MTT assay; format: functional, cell-based; conditions: for IC50: Homo sapiens, SW-620, 72 h; outline: as §1
# [11] = tested on: HeLa; experiment: Cytotoxicity against human HeLa cells after 72 hrs by MTT assay; format: functional, cell-based; conditions: Homo sapiens, HeLa, 72 h; outline: as §1
# [12] = tested on: SW-620; experiment: Induction of apoptosis in human SW620 cells assessed as caspase3 activation at 10 uM after 24 to 48 hrs by caspase protease assay; format: functional, cell-based
# Outline: (§2)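 Compound at 5 µM on SK-BR-3 and 10 µM on SW620. Cells harvested after 24 and 48 h, washed in PBS, lysed 10 min on ice, centrifuged. Lysate diluted to 3 mg/mL protein and mixed with DTT-containing reaction buffer and caspase-3, -8 or -9 substrate. Incubated 90 min at 37 °C in the dark. Absorbance read at 405 nm, duplicates, compared with untreated control.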
# [13] = tested on: MIA PaCa-2; experiment: Cytotoxicity against human MIAPaCa2 cells after 72 hrs by MTT assay; format: functional, cell-based; conditions: Homo sapiens, MIA PaCa-2, 72 h; outline: as §1
# [14] = tested on: SW-620; experiment: Induction of cell cycle arrest in human SW620 cells assessed as S phase cells at 5 uM after 48 hrs by PI-staining based flow cytometric analysis (reference value: 39.9 +/- 0.5%); format: functional
# [15] = tested on: SW-620; experiment: Induction of mitotic catastrophe in human SW620 cells assessed as accumulation of G2/M phase cells at 5 to 10 uM after 24 to 48 hrs by PI-staining based flow cytometric analysis relative to control; format: functional, cell-based
# [16] = tested on: SW-620; experiment: Induction of cell cycle arrest in human SW620 cells assessed as G1 phase cells at 5 uM after 48 hrs by PI-staining based flow cytometric analysis (reference value: 51.1 +/- 2.5%); format: functional
# [17] = tested on: MCF7; experiment: Cytotoxicity against human MCF7 cells after 72 hrs by MTT assay; format: functional, cell-based; conditions: Homo sapiens, MCF7, 72 h; outline: as §1
# [18] = tested on: SW-620; experiment: Induction of cell cycle arrest in human SW620 cells assessed as G2/M phase cells at 10 uM after 24 hrs by PI-staining based flow cytometric analysis (reference value: 12.6 +/- 1%); format: functional
# [19] = tested on: SW-620; experiment: Induction of cell cycle arrest in human SW620 cells assessed as subG1 phase cells at 5 uM after 24 hrs by PI-staining based flow cytometric analysis (reference value: 6.9 +/- 2.1%); format: functional
# [20] = tested on: SW-620; experiment: Induction of apoptosis in human SW620 cells assessed as caspase8 activation at 10 uM after 24 to 48 hrs by caspase protease assay; format: functional, cell-based; outline: as §2
# [21] = tested on: SW-620; experiment: Induction of cell cycle arrest in human SW620 cells assessed as G1 phase cells at 10 uM after 24 hrs by PI-staining based flow cytometric analysis (reference value: 46.3 +/- 1.8%); format: functional
# [22] = tested on: SW-620; experiment: Induction of apoptosis in human SW620 cells assessed as caspase9 activation at 10 uM after 24 to 48 hrs by caspase protease assay; format: functional, cell-based; outline: as §2
# [23] = tested on: SW-620; experiment: Induction of cell cycle arrest in human SW620 cells assessed as G2/M phase cells at 10 uM after 48 hrs by PI-staining based flow cytometric analysis (reference value: 8.9 +/- 0.4%); format: functional
# [24] = tested on: SW-620; experiment: Induction of cell cycle arrest in human SW620 cells assessed as S phase cells at 10 uM after 24 hrs by PI-staining based flow cytometric analysis (reference value: 41.1 +/- 0.8%); format: functional
# [25] = tested on: SW-620; experiment: Induction of cell cycle arrest in human SW620 cells assessed as G2/M phase cells at 5 uM after 24 hrs by PI-staining based flow cytometric analysis (reference value: 12.6 +/- 1%); format: functional
# [26] = tested on: SW-620; experiment: Induction of cell cycle arrest in human SW620 cells assessed as S phase cells at 10 uM after 48 hrs by PI-staining based flow cytometric analysis (reference value: 39.9 +/- 0.5%); format: functional
# [27] = tested on: SK-BR-3; experiment: Induction of cell cycle arrest in human SKBR3 cells assessed as G2/M phase cells at 10 uM after 24 hrs by PI-staining based flow cytometric analysis (reference value: 33.7 +/- 0.3%); format: functional
# [28] = tested on: SK-BR-3; experiment: Induction of cell cycle arrest in human SKBR3 cells assessed as subG1 phase cells at 5 uM after 48 hrs by PI-staining based flow cytometric analysis (reference value: 27.5 +/- 0.2%); format: functional
# [29] = tested on: SK-BR-3; experiment: Induction of cell cycle arrest in human SKBR3 cells assessed as subG1 phase cells at 10 uM after 48 hrs by PI-staining based flow cytometric analysis (reference value: 27.5 +/- 0.2%); format: functional
# [30] = tested on: SK-BR-3; experiment: Induction of cell cycle arrest in human SKBR3 cells assessed as subG1 phase cells at 10 uM after 24 hrs by PI-staining based flow cytometric analysis (reference value: 25.1 +/- 0.4%); format: functional
# [31] = tested on: SK-BR-3; experiment: Induction of cell cycle arrest in human SKBR3 cells assessed as G1 phase cells at 10 uM after 24 hrs by PI-staining based flow cytometric analysis (reference value: 40.1 +/- 0.7%); format: functional
# [32] = tested on: SK-BR-3; experiment: Induction of cell cycle arrest in human SKBR3 cells assessed as S phase cells at 5 uM after 24 hrs by PI-staining based flow cytometric analysis (reference value: 26.2 +/- 2.3%); format: functional
# [33] = tested on: SK-BR-3; experiment: Induction of cell cycle arrest in human SKBR3 cells assessed as S phase cells at 10 uM after 48 hrs by PI-staining based flow cytometric analysis (reference value: 35.2 +/- 1.8%); format: functional
# [34] = tested on: SK-BR-3; experiment: Induction of cell cycle arrest in human SKBR3 cells assessed as S phase cells at 5 uM after 48 hrs by PI-staining based flow cytometric analysis (reference value: 35.2 +/- 1.8%); format: functional
# [35] = tested on: SK-BR-3; experiment: Induction of cell cycle arrest in human SKBR3 cells assessed as G1 phase cells at 5 uM after 24 hrs by PI-staining based flow cytometric analysis (reference value: 40.1 +/- 0.7%); format: functional
# [36] = tested on: SK-BR-3; experiment: Induction of apoptosis in human SKBR3 cells assessed as caspase3 activation at 5 uM after 24 to 48 hrs by caspase protease assay; format: functional, cell-based; outline: as §2
# [37] = tested on: SK-BR-3; experiment: Induction of cell cycle arrest in human SKBR3 cells assessed as G1 phase cells at 10 uM after 48 hrs by PI-staining based flow cytometric analysis (reference value: 53.3 +/- 1.5%); format: functional
# [38] = tested on: SK-BR-3; experiment: Induction of apoptosis in human SKBR3 cells assessed as caspase8 activation at 5 uM after 24 to 48 hrs by caspase protease assay; format: functional, cell-based; outline: as §2
# [39] = tested on: SK-BR-3; experiment: Induction of cell cycle arrest in human SKBR3 cells assessed as subG1 phase cells at 5 uM after 24 hrs by PI-staining based flow cytometric analysis (reference value: 25.1 +/- 0.4%); format: functional
# [40] = tested on: SK-BR-3; experiment: Induction of cell cycle arrest in human SKBR3 cells assessed as G2/M phase cells at 5 uM after 24 hrs by PI-staining based flow cytometric analysis (reference value: 33.7 +/- 0.3%); format: functional
# [41] = tested on: SK-BR-3; experiment: Induction of apoptosis in human SKBR3 cells assessed as caspase9 activation at 5 uM after 24 to 48 hrs by caspase protease assay; format: functional, cell-based; outline: as §2
# [42] = tested on: SK-BR-3; experiment: Induction of cell cycle arrest in human SKBR3 cells assessed as G1 phase cells at 5 uM after 48 hrs by PI-staining based flow cytometric analysis (reference value: 53.3 +/- 1.5%); format: functional
# [43] = tested on: SK-BR-3; experiment: Induction of cell cycle arrest in human SKBR3 cells assessed as S phase cells at 10 uM after 24 hrs by PI-staining based flow cytometric analysis (reference value: 26.2 +/- 2.3%); format: functional
# [44] = tested on: SK-BR-3; experiment: Induction of cell cycle arrest in human SKBR3 cells assessed as G2/M phase cells at 5 uM after 48 hrs by PI-staining based flow cytometric analysis (reference value: 11.6 +/- 0.3%); format: functional
# [45] = tested on: SK-BR-3; experiment: Induction of cell cycle arrest in human SKBR3 cells assessed as G2/M phase cells at 10 uM after 48 hrs by PI-staining based flow cytometric analysis (reference value: 11.6 +/- 0.3%); format: functional
structure (smiles),measurement,setting,value
Cl.O=C(Nc1ccc(C2=NCCN2)cc1)c1cc2ccccc2o1,IC50,[1],23.3 µM
same,Activity,[2],43.9%
same,IC50,[3],40.5 µM
same,Activity,[4],8.2%
same,Activity,[5],43.4%
same,Activity,[6],46.9%
same,Activity,[7],4.9%
same,Activity,[8],10.4%
same,Activity,[9],8.3%
same,Activity,[10],Dose-dependent effect
same,IC50,[10],6.4 µM
same,IC50,[11],27.5 µM
same,Activity,[12],inactive
same,IC50,[13],31.5 µM
same,Activity,[14],40.7%
same,Activity,[15],Active
same,Activity,[16],46.8%
same,IC50,[17],26.2 µM
same,Activity,[18],13.5%
same,Activity,[19],7.1%
same,Activity,[20],inactive
same,Activity,[21],45.7%
same,Activity,[22],inactive
same,Activity,[23],10.5%
same,Activity,[24],40.9%
same,Activity,[25],12.7%
same,Activity,[26],42.6%
Cl.O=C(Nc1nc2ccc(C3=NCCN3)cc2[nH]1)c1cc2ccccc2o1,IC50,[1],> 100 µM
same,Activity,[27],6.4%
same,Activity,[28],38.1%
same,IC50,[3],3.83 µM
same,Activity,[29],36.3%
same,Activity,[30],31.5%
same,Activity,[31],70%
same,IC50,[10],74.9 µM
same,IC50,[11],68.5 µM
same,IC50,[13],91.2 µM
same,Activity,[32],31.5%
same,Activity,[33],31.3%
same,Activity,[34],68.5%
same,Activity,[35],58.5%
same,Activity,[36],Active
same,Activity,[37],52.8%
same,Activity,[38],Active
same,Activity,[39],33.1%
same,IC50,[17],7 µM
same,Activity,[40],10%
same,Activity,[41],Active
same,Activity,[42],21.8%
same,Activity,[43],23.6%
same,Activity,[44],9.7%
same,Activity,[45],15.9%
